Consider two molecules from ChEMBL document CHEMBL4043120 (Bioorg Med Chem, 2017).

Active and inactive are the calls of the source. The calls are words filed in the database; no cut-off is given here.

In assay [1] the target is T1, Histone-lysine N-methyltransferase EHMT2 (Homo sapiens) (UniProt Q96KQ7).
T1 sequence (whole entry): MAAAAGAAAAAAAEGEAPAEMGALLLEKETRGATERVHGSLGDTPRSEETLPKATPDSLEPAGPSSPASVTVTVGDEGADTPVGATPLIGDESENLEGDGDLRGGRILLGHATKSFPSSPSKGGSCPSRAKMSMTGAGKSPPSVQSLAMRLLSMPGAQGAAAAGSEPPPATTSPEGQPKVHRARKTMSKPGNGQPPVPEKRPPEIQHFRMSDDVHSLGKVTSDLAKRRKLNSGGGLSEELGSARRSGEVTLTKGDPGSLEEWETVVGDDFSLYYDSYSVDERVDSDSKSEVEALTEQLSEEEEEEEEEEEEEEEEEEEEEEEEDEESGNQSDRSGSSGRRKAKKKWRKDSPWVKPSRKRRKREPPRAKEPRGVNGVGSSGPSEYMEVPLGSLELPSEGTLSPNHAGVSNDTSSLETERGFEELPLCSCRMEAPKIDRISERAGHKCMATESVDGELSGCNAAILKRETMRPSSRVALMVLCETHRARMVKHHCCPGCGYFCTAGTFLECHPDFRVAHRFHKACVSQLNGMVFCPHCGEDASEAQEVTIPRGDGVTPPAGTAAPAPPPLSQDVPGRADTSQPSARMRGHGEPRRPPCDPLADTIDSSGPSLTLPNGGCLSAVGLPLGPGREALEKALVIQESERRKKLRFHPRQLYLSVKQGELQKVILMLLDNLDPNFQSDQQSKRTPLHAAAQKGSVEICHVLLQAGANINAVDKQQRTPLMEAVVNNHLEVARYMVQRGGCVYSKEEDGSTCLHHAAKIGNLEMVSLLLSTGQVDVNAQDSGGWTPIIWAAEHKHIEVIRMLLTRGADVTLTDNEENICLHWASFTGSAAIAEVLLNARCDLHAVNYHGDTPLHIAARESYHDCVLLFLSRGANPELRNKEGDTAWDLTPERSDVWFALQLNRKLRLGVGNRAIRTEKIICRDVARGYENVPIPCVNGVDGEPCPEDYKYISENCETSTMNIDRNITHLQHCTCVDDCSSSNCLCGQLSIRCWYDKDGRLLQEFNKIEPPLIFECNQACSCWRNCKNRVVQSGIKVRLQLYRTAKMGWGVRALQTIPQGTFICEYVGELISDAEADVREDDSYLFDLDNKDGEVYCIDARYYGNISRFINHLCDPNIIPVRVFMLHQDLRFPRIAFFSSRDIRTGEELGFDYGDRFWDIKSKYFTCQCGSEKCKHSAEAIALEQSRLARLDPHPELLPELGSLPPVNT
The assay can be described thus: Inhibition of EHMT2 (unknown origin) at 400 uM preincubated for 15 mins followed by SAM and biotinylated H3K9 peptide addition measured after 30 mins by TR-FRET assay relative to control. In outline: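 Single-point EHMT2 screen at 400 μM, 1% DMSO. Final 0.6 nM EHMT2, 0.5 µM biotinylated H3(1-21)K9 peptide, 3 µM SAM in 50 mM Tris-HCl pH 9.0, 50 mM NaCl, 1 mM DTT, 0.01% Tween-20. Detection 60 min with final 2 nM Eu-antibody, 50 nM ULight-streptavidin, 0.0001% poly-L-lysine. TR-FRET read at 665/620 nm.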
Background: TR-FRET usually uses a lanthanide donor and a delayed reading to cut background.

Assay [2] addresses T2, Histone-lysine N-methyltransferase EHMT1 (Homo sapiens, UniProt Q9H9B1).
T2 sequence (Q9H9B1 whole entry): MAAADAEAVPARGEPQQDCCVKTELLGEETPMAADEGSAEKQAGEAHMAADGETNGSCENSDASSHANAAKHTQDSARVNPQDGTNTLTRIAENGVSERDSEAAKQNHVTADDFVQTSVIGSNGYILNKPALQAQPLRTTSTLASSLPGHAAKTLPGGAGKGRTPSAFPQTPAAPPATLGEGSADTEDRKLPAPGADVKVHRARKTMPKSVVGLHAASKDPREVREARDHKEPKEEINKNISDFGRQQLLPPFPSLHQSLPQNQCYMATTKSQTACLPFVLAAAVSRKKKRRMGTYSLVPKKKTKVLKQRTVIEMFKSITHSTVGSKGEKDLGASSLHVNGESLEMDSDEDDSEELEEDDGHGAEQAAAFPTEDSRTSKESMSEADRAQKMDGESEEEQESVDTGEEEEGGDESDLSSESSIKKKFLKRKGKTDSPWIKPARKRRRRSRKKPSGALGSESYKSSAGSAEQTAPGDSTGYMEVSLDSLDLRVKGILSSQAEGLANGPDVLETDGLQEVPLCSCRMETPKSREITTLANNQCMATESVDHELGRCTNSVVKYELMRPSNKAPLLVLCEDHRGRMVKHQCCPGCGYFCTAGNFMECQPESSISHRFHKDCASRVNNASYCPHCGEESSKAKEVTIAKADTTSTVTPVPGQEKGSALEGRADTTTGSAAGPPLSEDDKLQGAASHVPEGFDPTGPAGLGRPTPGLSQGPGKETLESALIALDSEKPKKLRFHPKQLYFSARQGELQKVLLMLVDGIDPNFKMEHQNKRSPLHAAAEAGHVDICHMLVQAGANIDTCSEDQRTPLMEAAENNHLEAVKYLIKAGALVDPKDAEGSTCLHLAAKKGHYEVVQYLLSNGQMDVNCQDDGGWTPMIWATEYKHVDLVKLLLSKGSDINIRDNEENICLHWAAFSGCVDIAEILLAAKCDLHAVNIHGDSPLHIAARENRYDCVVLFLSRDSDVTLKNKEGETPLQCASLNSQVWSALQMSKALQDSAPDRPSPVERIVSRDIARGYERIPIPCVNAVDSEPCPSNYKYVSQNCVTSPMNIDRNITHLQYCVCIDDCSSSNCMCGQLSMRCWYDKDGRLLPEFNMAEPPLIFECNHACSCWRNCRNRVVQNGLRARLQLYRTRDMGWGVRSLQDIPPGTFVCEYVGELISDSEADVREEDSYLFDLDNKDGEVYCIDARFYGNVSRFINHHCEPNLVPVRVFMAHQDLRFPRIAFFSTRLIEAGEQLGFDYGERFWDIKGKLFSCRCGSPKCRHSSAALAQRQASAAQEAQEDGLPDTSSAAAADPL
The assay can be described thus: Inhibition of EHMT1 (unknown origin).

A further assay relates to MDA-MB-231. The assay can be described thus: Antiproliferative activity against human MDA-MB-231 cells at 200 uM after 72 hrs by sulforhodamine B assay relative to control. It is filed as functional. The settings on record: MDA-MB-231, 72 h. For orientation: In SRB staining, fixed cells bind dye roughly in proportion to their protein.
The target in assay [3] is T3, Histone-lysine N-methyltransferase EHMT1 (Homo sapiens) (UniProt Q9H9B1).
T3 sequence (whole entry): T2 sequence (Q9H9B1 whole entry)
Briefly: (§1) Inhibition of EHMT1 (unknown origin) preincubated for 5 mins followed by SAM and biotinylated H3K9 peptide addition measured after 120 mins by HTRF assay. The method in brief:
(§2)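 Final 0.4 nM enzyme, 150 nM biotinylated H3(1-21)K9 peptide, 6 μM SAM, pH 8.8 Tris buffer, 1% DMSO. Eu-antibody/SA-XL665 HTRF read at 665/620 nm. Mean±SEM of 3-4 independent experiments in triplicate.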

For assay [4], the target named is T2, Histone-lysine N-methyltransferase EHMT1. Described as §1. The settings on record: read-out: IC50. In outline:
as §2

Assay [5] deals with T1, Histone-lysine N-methyltransferase EHMT2 (Homo sapiens). The assay can be described thus: (§3) Inhibition of EHMT2 (unknown origin) preincubated for 15 mins followed by SAM and biotinylated H3K9 peptide addition measured after 30 mins by TR-FRET assay.
Another assay concerns HL-60. Briefly: Antiproliferative activity against human HL60 cells at 200 uM after 72 hrs by CCK8 assay relative to control. It is filed as functional. Particulars: HL-60, 72 h.
The target in assay [6] is T3, Histone-lysine N-methyltransferase EHMT1 (Homo sapiens). The assay can be described thus: Inhibition of EHMT1 (unknown origin) at 200 uM preincubated for 5 mins followed by SAM and biotinylated H3K9 peptide addition measured after 120 mins by HTRF assay relative to control. The method in brief:
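Final EHMT1 0.4 nM, biotinylated unmethylated H3(1-21)K9 peptide 150 nM, SAM 6 μM in 50 mM Tris-HCl pH 8.8, 50 mM NaCl, 1 mM DTT, 0.01% Tween-20; samples at 200 μM, 1% DMSO final. Detection by Eu-antibody plus streptavidin-XL665, 60 min. HTRF read: excitation 320 or 340 nm, emission 665/620 nm.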

The target in assay [7] is T4, Histone-lysine N-methyltransferase EHMT2 (Homo sapiens, UniProt Q96KQ7).
T4 sequence (Q96KQ7 whole entry): T1 sequence (whole entry)
Described as §3.

For assay [8], the target named is Protein arginine N-methyltransferase 1 (Homo sapiens) (UniProt Q99873). Briefly: Inhibition of PRMT1 (unknown origin) at 400 uM preincubated for 5 mins followed by SAM and H4 (1 to 25 residues) peptide addition measured after 1 hr by HTRF assay relative to control.
Chain of Protein arginine N-methyltransferase 1 (Homo sapiens) (Q99873 whole entry, looked up, the tested form may be a part): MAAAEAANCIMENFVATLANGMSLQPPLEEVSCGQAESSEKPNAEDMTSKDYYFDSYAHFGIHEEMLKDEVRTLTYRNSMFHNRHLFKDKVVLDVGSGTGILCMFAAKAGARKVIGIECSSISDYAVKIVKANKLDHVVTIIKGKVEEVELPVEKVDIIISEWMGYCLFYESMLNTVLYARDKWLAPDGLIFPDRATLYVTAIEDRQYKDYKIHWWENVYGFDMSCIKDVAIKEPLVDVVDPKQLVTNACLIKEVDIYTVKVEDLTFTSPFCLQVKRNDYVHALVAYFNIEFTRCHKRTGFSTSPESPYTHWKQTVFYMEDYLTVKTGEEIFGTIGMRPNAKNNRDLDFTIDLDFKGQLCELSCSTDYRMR

As a reminder, the inhibition is how much of the control response was suppressed. As usually defined, the IC50 is the point on the concentration scale where inhibition reaches its midpoint. Regarding `Nc1ncnc2c1ncn2[C@@H]1O[C@H](C[C@@H](N)CC[C@H](N)C(=O)O)[C@@H](O)[C@H]1O` [SINEFUNGIN], the inhibition was 79.5% in [1], “Dose-dependent effect” in assay [3], “Dose-dependent effect” in [5] and 100% in [6]. Also, the values for the IC50 in assay [2] and in assay [4] were 0.1 to 20 µM and 28.4 µM, respectively. Besides, the inhibition at 200 µM in the assay on MDA-MB-231 stood at 42.8%; in the assay with HL-60, 41%.
Turning to `Nc1ncnc2c1ncn2[C@@H]1O[C@H](C[C@@H](N)CC2CC2)[C@@H](O)[C@H]1O`, the inhibition in assay [1] is 77.6%; in assay [3] it was “Dose-dependent effect”; in [5] it was “Dose-dependent effect”; in assay [6], 88.9%. Besides, the inhibition at 200 µM in the assay with MDA-MB-231 is 41.4%; with HL-60 it was 37.9 to 38.4%. The IC50 in assay [4] was 21.8 µM; in [7], 39.6 µM. Moreover, the inhibition entry in assay [8] was “inactive”.
